ChEMBL document CHEMBL3272255, “Substituted alpah-methylbenzyl and tricyclic arylalkyl lactamimides as inhibitors of blood platelet aggregation” (J Med Chem, 1976)

Experiments:
Cavia porcellus [1] = experiment: Antiplatelet activity in guinea pig assessed as inhibition of 0.45 ug/ml ADP-induced platelet aggregation measured as area between aggregation curve and baseline transmittance at 30 mg/kg, po for 4 days measured at 2 hrs post last dose by aggregometric analysis relative to control; format: functional
Outline: (§1)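 Guinea pigs were dosed by stomach tube at the stated dose daily for 4 days, with an untreated control group kept in parallel. Blood was taken by heart puncture 2 h after the last dose, and citrated PRP was isolated and adjusted. ADP was added in vitro. Total response was the area between the aggregation curve and baseline transmittance over 5 min, measured by planimeter. Percent inhibition came from group-average total response, treated vs control.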

Cavia porcellus [2] = experiment: Antiplatelet activity in guinea pig assessed as inhibition of 0.8 ug/ml ADP-induced platelet aggregation measured as change in light transmittance at 100 mg/kg, po for 4 days measured at 2 hrs post last dose by aggregometric analysis relative to control; format: functional
Outline: (§2)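 Dosing was oral by stomach tube for 4 days, alongside an untreated control group. Blood was drawn by heart puncture 2 h after the final dose, then citrated PRP was isolated and adjusted for aggregometry. ADP was added in vitro at the stated concentration. The read-out was the maximum increase in light transmittance (ΔT); group means were compared, treated vs control.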

Cavia porcellus [3] = experiment: Antiplatelet activity in guinea pig assessed as inhibition of 0.8 ug/ml ADP-induced platelet aggregation measured as change in light transmittance at 100 mg/kg, po for 1 day by aggregometric analysis relative to control; format: functional; details: 24 h
Cavia porcellus [4] = experiment: Antiplatelet activity in guinea pig assessed as inhibition of 0.45 ug/ml ADP-induced platelet aggregation measured as area between aggregation curve and baseline transmittance at 100 mg/kg, po for 4 days measured at 2 hrs post last dose by aggregometric analysis relative to control; format: functional; outline: as §1
Cavia porcellus [5] = experiment: Antiplatelet activity in guinea pig assessed as inhibition of 0.45 ug/ml ADP-induced platelet aggregation measured as area between aggregation curve and baseline transmittance at 100 mg/kg, po for 1 day by aggregometric analysis relative to control; format: functional; details: 24 h
Cavia porcellus [6] = experiment: Antiplatelet activity in guinea pig assessed as inhibition of 0.25 ug/ml ADP-induced platelet aggregation measured as area between aggregation curve and baseline transmittance at 30 mg/kg, po for 4 days measured at 2 hrs post last dose by aggregometric analysis relative to control; format: functional; outline: as §1
Cavia porcellus [7] = experiment: Antiplatelet activity in guinea pig assessed as 0.45 ug/ml ADP-induced platelet aggregation measured as change in light transmittance at 100 mg/kg, po for 4 days measured at 2 hrs post last dose by aggregometric analysis
[8] = Antiplatelet activity in human platelet rich plasma assessed as inhibition of ADP-induced platelet aggregation at 100 ug/ml after 20 mins by aggregometric analysis relative to control; format: functional
Outline: (§3)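 Human blood came from fasting donors who had taken no drugs for 5 days. It was citrated 1:9 with 3.8% sodium citrate. PRP was prepared at 100g for 10 min and PPP at 1500g for 15 min, and PRP was diluted with autologous PPP to 400000 platelets/mm³. Compound or saline control was incubated 20 min at 37°, then ADP was added at 2 μg/ml final. Percent inhibition was calculated from maximal ΔT, test vs control.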

Cavia porcellus [9] = experiment: Antiplatelet activity in guinea pig assessed as inhibition of 0.8 ug/ml ADP-induced platelet aggregation measured as area between aggregation curve and baseline transmittance at 100 mg/kg, po for 1 day by aggregometric analysis relative to control; format: functional; details: 24 h
[10] = Antiplatelet activity in human platelet rich plasma assessed as inhibition of ADP-induced platelet aggregation at 30 ug/ml after 20 mins by aggregometric analysis relative to control; format: functional; outline: as §3
Cavia porcellus [11] = experiment: Antiplatelet activity in guinea pig assessed as inhibition of 0.8 ug/ml ADP-induced platelet aggregation measured as change in light transmittance at 10 mg/kg, po for 4 days measured at 2 hrs post last dose by aggregometric analysis relative to control; format: functional; outline: as §2
Cavia porcellus [12] = experiment: Antiplatelet activity in guinea pig assessed as inhibition of 0.8 ug/ml ADP-induced platelet aggregation measured as change in light transmittance at 30 mg/kg, po for 4 days measured at 2 hrs post last dose by aggregometric analysis relative to control; format: functional; outline: as §2
Cavia porcellus [13] = experiment: Antiplatelet activity in guinea pig assessed as inhibition of 0.4 ug/ml ADP-induced platelet aggregation measured as change in light transmittance at 10 mg/kg, po for 4 days measured at 2 hrs post last dose by aggregometric analysis relative to control; format: functional; outline: as §2
Cavia porcellus [14] = experiment: Antiplatelet activity in guinea pig assessed as inhibition of 0.8 ug/ml ADP-induced platelet aggregation measured as area between aggregation curve and baseline transmittance at 30 mg/kg, po for 4 days measured at 2 hrs post last dose by aggregometric analysis relative to control; format: functional; outline: as §1
Cavia porcellus [15] = experiment: Antiplatelet activity in guinea pig assessed as inhibition of 0.8 ug/ml ADP-induced platelet aggregation measured as area between aggregation curve and baseline transmittance at 100 mg/kg, po for 4 days measured at 2 hrs post last dose by aggregometric analysis relative to control; format: functional; outline: as §1
Cavia porcellus [16] = experiment: Antiplatelet activity in guinea pig assessed as inhibition of 0.4 ug/ml ADP-induced platelet aggregation measured as area between aggregation curve and baseline transmittance at 10 mg/kg, po for 4 days measured at 2 hrs post last dose by aggregometric analysis relative to control; format: functional; outline: as §1
Cavia porcellus [17] = experiment: Antiplatelet activity in guinea pig assessed as inhibition of 0.8 ug/ml ADP-induced platelet aggregation measured as area between aggregation curve and baseline transmittance at 10 mg/kg, po for 4 days measured at 2 hrs post last dose by aggregometric analysis relative to control; format: functional; outline: as §1
Cavia porcellus [18] = experiment: Antiplatelet activity in guinea pig assessed as inhibition of 0.35 ug/ml ADP-induced platelet aggregation measured as change in light transmittance at 30 mg/kg, po for 4 days measured at 2 hrs post last dose by aggregometric analysis relative to control; format: functional; outline: as §2
Cavia porcellus [19] = experiment: Antiplatelet activity in guinea pig assessed as inhibition of 0.45 ug/ml ADP-induced platelet aggregation measured as change in light transmittance at 30 mg/kg, po for 4 days measured at 2 hrs post last dose by aggregometric analysis relative to control; format: functional; outline: as §2
Cavia porcellus [20] = experiment: Antiplatelet activity in guinea pig assessed as 0.45 ug/ml ADP-induced platelet aggregation measured as change in light transmittance at 100 mg/kg, po for 1 day by aggregometric analysis; details: 24 h
Cavia porcellus [21] = experiment: Antiplatelet activity in guinea pig assessed as inhibition of 0.25 ug/ml ADP-induced platelet aggregation measured as change in light transmittance at 30 mg/kg, po for 4 days measured at 2 hrs post last dose by aggregometric analysis relative to control; format: functional; outline: as §2
Cavia porcellus [22] = experiment: Toxicity in guinea pig assessed as mortality at 300 mg/kg, po measured after third dose; format: organism-based; set-up: dose 300 mg/kg, route oral; details: in vivo
Cavia porcellus [23] = experiment: Antiplatelet activity in guinea pig assessed as inhibition of 0.35 ug/ml ADP-induced platelet aggregation measured as area between aggregation curve and baseline transmittance at 30 mg/kg, po for 4 days measured at 2 hrs post last dose by aggregometric analysis relative to control; format: functional; outline: as §1
[24] = Antiplatelet activity in human platelet rich plasma assessed as platelet factor-3 release at 300 ug/ml after 20 mins relative to control
[25] = Antiplatelet activity in human platelet rich plasma assessed as inhibition of ADP-induced platelet aggregation at 10 ug/ml after 20 mins by aggregometric analysis relative to control; format: functional; outline: as §3

CCCC(C/N=C1/CCCCCN1)(c1ccccc1)c1ccccc1.Cl
inhibition in vivo at 30 mg/kg (Cavia porcellus [1]): 18%
ΔT % at 100 mg/kg (Cavia porcellus [2]): 62.7%
ΔT % at 100 mg/kg (Cavia porcellus [3]): 36%
inhibition in vivo at 100 mg/kg (Cavia porcellus [4]): 70%
inhibition in vivo at 100 mg/kg (Cavia porcellus [5]): 13%
inhibition in vivo at 30 mg/kg (Cavia porcellus [6]): 63%
ΔT % at 100 mg/kg (Cavia porcellus [7]): 34.3%
inhibition at 100 µg/mL [8]: 100%
inhibition in vivo at 100 mg/kg (Cavia porcellus [9]): 12%
inhibition at 30 µg/mL [10]: 57%
ΔT % at 10 mg/kg (Cavia porcellus [11]): 35.2%
ΔT % at 30 mg/kg (Cavia porcellus [12]): 35.3%
ΔT % at 10 mg/kg (Cavia porcellus [13]): 14.6%
inhibition in vivo at 30 mg/kg (Cavia porcellus [14]): 14%
inhibition in vivo at 100 mg/kg (Cavia porcellus [15]): 20%
inhibition in vivo at 10 mg/kg (Cavia porcellus [16]): 21%
inhibition in vivo at 10 mg/kg (Cavia porcellus [17]): 26%
ΔT % at 30 mg/kg (Cavia porcellus [18]): 24.8%
ΔT % at 30 mg/kg (Cavia porcellus [19]): 19.7%
ΔT % at 100 mg/kg (Cavia porcellus [20]): 21.4%
ΔT % at 30 mg/kg (Cavia porcellus [21]): 21.2%
Activity (Cavia porcellus [22]): Toxic
inhibition in vivo at 30 mg/kg (Cavia porcellus [23]): 55%
%max [24]: 0.13%
inhibition at 10 µg/mL [25]: 1%
